The nature of data set [1]: Kinetic solubility of the compound in phosphate buffer at pH 6.5 by nephelometry. It counts as physicochemical. As to conditions: read-out: Kinetic_solubility. In short, it runs like this:
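DMSO stocks spiked into pH 6.5 phosphate buffer or 0.01 M HCl (about pH 2.0), final DMSO 1% (v/v). Solubility range determined by nephelometry.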

For data set [2], the system named is Trypanosoma brucei brucei. As to the kind of experiment: Antitrypanosomal activity against Trypanosoma brucei brucei 427 bloodstream form after 48 hrs by Alamar blue assay. As to conditions: Trypanosoma brucei, 427, 48 h. It counts as functional, organism-based. The method in brief:
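Bloodstream parasites in 384-well plates, 24 h preincubation at 37 °C/5% CO2. DMSO dilutions diluted 1:21 in DMEM and added to give final 41.67 to 0.0004 µM; 48 h incubation. 70% Alamar Blue in HMI-9 + 10% FCS added, 2 h at 37 °C then 22 h at room temperature; read at ex 535/em 590 nm.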

For data set [3], the system named is Trypanosoma brucei rhodesiense. Put plainly: Antitrypanosomal activity against Trypanosoma brucei rhodesiense STIB 900 bloodstream form after 70 hrs by Alamar blue assay. The conditions noted are these: STIB 900, 70 h. It counts as functional, organism-based. In short, it runs like this:
(§1)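 Bloodstream forms (4×10³/well) in MEM with 25 mM HEPES, extra glucose, non-essential amino acids, 0.2 mM 2-mercaptoethanol, 1 mM pyruvate and 15% heat-inactivated horse serum. Eleven 3-fold dilutions from 100 to 0.002 µg/mL, 70 h at 37 °C/5% CO2; Alamar Blue 2 h, fluorescence at ex 536/em 588 nm; IC50 by linear regression; melarsoprol control. SI relative to L6 cells.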

In another data set the test system is L6. Put plainly: Cytotoxicity against rat L6 cells after 70 hrs by Alamar blue assay. As to conditions: L6, 70 h. It counts as cell-based. In short, it runs like this:
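4000 L-6 cells per well in RPMI 1640 with L-glutamine and 10% FBS. Eleven 3-fold dilutions from 100 to 0.002 µg/mL for 70 h; Alamar Blue 2 h, fluorescence at ex 536/em 588 nm. IC50 by linear regression from sigmoidal curves; podophyllotoxin control.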
On the technique in general: Resazurin is reduced to fluorescent resorufin, in cell work by metabolically active cells.

Data set [4] can be described thus: Selectivity index, ratio of IC50 for rat L6 cells to IC50 for Trypanosoma cruzi Tulahuen C2C4 amastigote stage. The conditions noted are these: read-out: Ratio IC50. The format is toxicity, cell-based.
A short description of data set [5]: Kinetic solubility of the compound in phosphate buffer at pH 2 by nephelometry. The conditions noted are these: read-out: Kinetic_solubility. The format is physicochemical.
The nature of data set [6]: Half life in human liver microsomes at 1 uM by LC-MS analysis. It counts as ADME, Microsome. In short, it runs like this:
(§2)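 Compound at 1 µM final (1 in 500 dilution of stock) incubated at 37 °C with human liver microsomes in 0.1 M phosphate buffer pH 7.4, 0.4 mg/mL protein. First-order depletion rate from exponential decay fit used to derive in vitro CLint and half-life; predicted hepatic extraction ratio from scaled CLint with liver blood flow 20.7 mL/min/kg.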
(Liver microsomes are a subcellular fraction often used to study metabolism.)

The nature of data set [7]: Selectivity index, ratio of IC50 for rat L6 cells to IC50 for Trypanosoma brucei rhodesiense STIB 900 bloodstream form. The format is toxicity, cell-based. As to conditions: read-out: Ratio IC50. In short, it runs like this: as §1
Data set [8] relates to Leishmania donovani. Put plainly: Antimicrobial activity against Leishmania donovani MHOM/ET/67/L82 amastigote form after 70 hrs by Alamar blue assay. It counts as functional, organism-based. As to conditions: MHOM/ET/67/L82, 70 h. In short, it runs like this:
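Axenic amastigotes grown at 37 °C in SM medium pH 5.4 with 10% heat-inactivated FBS, 5% CO2; 10⁵ parasites per well exposed to eleven 3-fold dilutions (100 to 0.002 µg/mL) for 70 h. Alamar Blue (resazurin) added for 2–4 h, fluorescence read at ex 536/em 588 nm. IC50 by linear regression from sigmoidal curves; miltefosine control.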

A further data set deals with Trypanosoma cruzi. As to the kind of experiment: Antitrypanosomal activity against Trypanosoma cruzi Tulahuen C2C4 amastigotes infected in rat L6 cells after 96 hrs by beta-galactosidase reporter gene assay. The format is functional, organism-based. The conditions noted are these: Tulahuen C2C4, L6, 96 h. The method in brief: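 L-6 cells (2000/well, RPMI 1640 + 10% FBS, 2 mM L-glutamine) infected after 24 h with 5000 LacZ-expressing trypomastigotes. At 48 h the medium was replaced with eleven 3-fold drug dilutions (100 to 0.002 µg/mL). After 96 h, CPRG/Nonidet substrate added, colour read at 540 nm after 2–6 h. IC50 by linear regression from sigmoidal curves; benznidazole control.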
A general note: Reporter assays use an easily measured gene product as a stand-in for the process of interest.

The nature of data set [9]: Partition coefficient, log D of the compound at pH 7.4 by HPLC analysis. The format is physicochemical. The conditions noted are these: octanol/water. The method in brief: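 Chromatographic gradient HPLC: mobile phase 50 mM ammonium acetate pH 7.4 (or ammonium formate pH 3.0) with an acetonitrile gradient of 0–100% over 10 min; UV detection at 220 and 254 nm.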
Data set [10] is described as follows: Intrinsic clearance in human liver microsomes at 1 uM after 60 mins by LC-MS analysis. It counts as ADME, Microsome. As to conditions: read-out: CLH. In short, it runs like this:
as §2

Data set [11] can be described thus: Selectivity index, ratio of IC50 for HEK293 cells to IC50 for Trypanosoma brucei brucei 427 bloodstream form. The format is toxicity, cell-based. The conditions noted are these: human, read-out: Ratio IC50. The method in brief: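 HEK293 cells (55 µL of 72,727 cells/mL in DMEM + 10% FCS) in 384-well plates, 24 h at 37 °C/5% CO2. Drug diluted 1:21 from DMSO, final 83.34 to 0.0004 µM, 48 h. […] SI relative to T. b. brucei.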

The subject of a further data set is Plasmodium falciparum. As to the kind of experiment: Antimicrobial activity against Plasmodium falciparum NF54 infected in human RBC after 48 hrs by [3H]hypoxanthine incorporation assay. It counts as functional, organism-based. The method in brief:
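Erythrocytic stage, drug-sensitive strain, in hypoxanthine-free RPMI 1640 with HEPES, NaHCO3, neomycin, Albumax, human A+ red cells at 2.5% haematocrit, 0.3% parasitaemia. Eleven 3-fold dilutions from 100 to 0.002 µg/mL; 37 °C, 4% CO2/3% O2/93% N2. ³H-hypoxanthine added at 48 h, further 24 h, then harvested and scintillation-counted. IC50 by linear regression; chloroquine control.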

Data set [12] concerns Leishmania donovani. Put plainly: Antimicrobial activity against Leishmania donovani amastigote form infected in mouse peritoneal macrophage after 96 hrs by Giemsa staining method. The format is functional, organism-based. The method in brief:
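Mouse peritoneal macrophages (4×10⁴/well, RPMI 1640 + 10% heat-inactivated FBS) infected after 24 h with 1.2×10⁵ axenic amastigotes; free parasites removed at 4 h, drug dilutions added next day. After 96 h, methanol fixation and 10% Giemsa staining; infected and non-infected macrophages counted, % reduction in parasite burden vs controls, IC50 by linear regression; miltefosine control.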

Structures are written as SMILES. Values after ≈ are worked out from the molar mass of the structure shown. Bounds are passed on as bounds.

By IC50 is commonly meant the concentration that gives 50% inhibition. Low values mean inhibition by little substance, high ones a need for much substance. Broadly, the half-life is the time needed for the level to fall by half in the phase considered. In general, logD refers to lipophilicity at a set pH, counting ionised and neutral species. A low value points to a more hydrophilic compound. For `O=C(Nc1ccc(Cl)c(-c2nc3ncccc3o2)c1)c1ccco1`, the solubility kinetic in data set [1] and in data set [5] was 1.6 µg/mL (≈ 4.71 µM) in each case. Also, the 50% inhibitory concentration (IC50) amounted to 220 nM in data set [2]; 590 nM in data set [3]; 23000 nM in the data set on L6; 1800 nM with Leishmania donovani [8]; 230 nM in the data set on Trypanosoma cruzi; 7800 nM with Plasmodium falciparum. Moreover, the selectivity ratio in data set [4] is 99; in data set [7], 39; in [11], above 345. In [6], the half-life at 1 µM amounted to 7 min. In [9], this compound returned a logD of 2.7. In addition, in data set [10], the microsomal CLint at 1 µM amounted to 258 µL/min/mg.

As for `O=C(Nc1ccc(Cl)c(-c2nc3ncccc3o2)c1)c1ccccc1`, the concentration for half-maximal inhibition (IC50) worked out at 1500 nM in data set [2]; 4200 nM in [3]; 37000 nM in the data set with Leishmania donovani [12]; 51000 nM in the data set with L6; 6100 nM in the data set with Leishmania donovani [8]; 2900 nM with Trypanosoma cruzi. In the data set with Plasmodium falciparum, this compound had an IC50 of 6900 nM. Moreover, the selectivity ratio in data set [11] worked out at 54.

As to `O=C(Nc1ccc(Cl)c(-c2nc3ncccc3o2)c1)c1ccoc1`, the 50% inhibitory concentration (IC50) in data set [2] came to 300 nM; in data set [3], 91 nM; in the data set with Leishmania donovani [12] it was 12000 nM; in the data set with L6 it was 65000 nM; with Leishmania donovani [8] it was 340 nM; with Trypanosoma cruzi, 260 nM. In addition, in the data set with Plasmodium falciparum, half-maximal inhibition (IC50) was put at 4900 nM. The selectivity ratio in [7] is above 700; in [11] it was 160.

Turning to `O=C(Nc1ccc(Cl)c(-c2nc3ncccc3o2)c1)c1cscn1`, the concentration for half-maximal inhibition (IC50) in [2] is 1800 nM; in data set [3], 1100 nM; with Leishmania donovani [12], above 84000 nM; in the data set on L6, 235000 nM; with Leishmania donovani [8], 4800 nM; in the data set on Trypanosoma cruzi it was 2300 nM. In addition, the midpoint of inhibition with Plasmodium falciparum, the IC50, lay at 7700 nM. Also, the selectivity ratio in data set [11] was found to be 39.

The EC50 is the midpoint of the concentration-response curve. Low values mean an effect from little substance, high ones a need for much substance. `CCCCCCCCCCCCCCCCOP(=O)([O-])OCC[N+](C)(C)C` [MILTEFOSINE]: the EC50 with Leishmania donovani [12] worked out at 1670 nM; in the data set on Leishmania donovani [8], 490 nM.

For the origin of these results see ChEMBL document CHEMBL2407056, “3-(Oxazolo[4,5-b]pyridin-2-yl)anilides as a novel class of potent inhibitors for the kinetoplastid Trypanosoma brucei, the causative agent for human African trypanosomiasis” (Eur J Med Chem, 2013).
